ChEMBL document CHEMBL1146374, “Clubbed triazoles: a novel approach to antitubercular drugs” (Eur J Med Chem, 2007)
Values after ≈ are worked out from the molar mass of the structure shown.

Experiments:
[1] = system: Pseudomonas aeruginosa; test: Antibacterial activity against Pseudomonas aeruginosa at 50 to 100 uM after 24 hrs by well diffusion method; type: functional
Method in brief: (§1)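 Agar well diffusion: nutrient agar plates with 10 mm wells cut by sterile cork borer; 24-h subcultured bacteria swabbed onto the plates from nutrient broth. Compounds were dissolved in chloroform and added to wells at […]. Gentamycin served as the standard antibiotic.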

[2] = system: Escherichia coli; test: Antibacterial activity against Escherichia coli at 50 to 100 uM after 24 hrs by well diffusion method; type: functional; method in brief: as §1
[3] = system: Mycobacterium tuberculosis; test: (§2) Antituberculosis activity against Mycobacterium tuberculosis H37Rv by Microplate Alamar Blue Assay; type: functional
Method in brief: (§3)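 MIC against M. tuberculosis H37Rv (ATCC 27294) in BACTEC 12B medium by broth microdilution (MABA). Primary actives were retested at lower concentrations. MIC is the lowest concentration giving a […] fluorescence reduction versus controls. Fluorescent compounds were run in the BACTEC 460 radiometric system. Rifampin was the reference.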

[4] = system: Salmonella typhi; test: Antibacterial activity against Salmonella typhi at 50 to 100 uM after 24 hrs by well diffusion method; type: functional, Salmonella enterica subsp. enterica serovar Typhi
Method in brief: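 Agar well diffusion on nutrient agar plates; wells cut with a 10 mm sterile cork borer. Plates swabbed with 24-h subcultured bacteria from nutrient broth. Compounds dissolved in chloroform and added to wells at a range of concentrations. Gentamycin was the standard.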

[5] = system: Staphylococcus aureus; test: Antibacterial activity against Staphylococcus aureus at 50 to 100 uM after 24 hrs by well diffusion method; type: functional; method in brief: as §1
[6] = Cytotoxicity against Vero-C1008 cells at 6.25 to 50 ug/ml; type: cell-based; conditions: chlorocebus sabaeus
Method in brief: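 Vero-C-1008 cells were exposed to compounds at several concentrations across 6.25–50 µg/ml. Cytotoxicity was read out by neutral red uptake.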

[7] = system: Mycobacterium tuberculosis; test: Growth inhibition of Mycobacterium tuberculosis H37Rv at 6.25 ug/ml by Microplate Alamar Blue Assay; type: functional; conditions: read-out: GI
Method in brief: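 Primary single-concentration screen against M. tuberculosis H37Rv (ATCC 27294) in BACTEC 12B medium by MABA broth microdilution, read as % inhibition. Compounds that fluoresce were tested in the BACTEC 460 radiometric system. More than 95% inhibition was the activity cutoff.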

[8] = system: Mycobacterium tuberculosis; test: as §2; type: functional; method in brief: as §3; remark: listed apart in the source

Compound | zone of inhibition [1] [mm] | zone of inhibition [2] [mm] | MIC [3] [µg/mL] | Inhibition [4] [%] | zone of inhibition [5] [mm] | Activity [6] | inhibition of growth at 6.25 µg/mL [7] [%] | MIC [8] [µM]
COC(=O)CSc1nnc(Cc2csc(NC(=O)c3ccccc3)n2)n1NC(=O)c1ccccc1 | 22 | 20 | < 6.25 | 20 | 22 | Non-toxic |  | 
N#CCSc1nnc(Cc2csc(NC(=O)CCl)n2)n1NC(=O)c1ccccc1 | 16 | 10 | < 6.25 | 10 | 20 | Non-toxic |  | 
CO[C@H]1/C=C/O[C@@]2(C)Oc3c(C)c(O)c4c(O)c(c(/C=N/N5CCN(C)CC5)c(O)c4c3C2=O)NC(=O)/C(C)=C\C=C\[C@H](C)[C@H](O)[C@@H](C)[C@@H](O)[C@@H](C)[C@H](OC(C)=O)[C@@H]1C [RIFAMPIN] |  |  | 15 (≈ 18.2 µM) |  |  |  | 97 | 
CC(=O)Nc1nc(Cc2nnc(SCc3nnc(S)n3N)n2NC(=O)c2ccccc2)cs1 | 16 | 12 | < 6.25 | 18 | 14 | Non-toxic |  | 
Nn1c(S)nnc1Cc1csc(NC(=O)CCl)n1 | 17 | 14 | < 6.25 | 12 | 18 | Non-toxic |  | 
CC(=O)Nc1nc(Cc2nnc(SCC(=O)NN)n2NC(=O)c2ccccc2)cs1 | 32 | 26 | < 6.25 | 24 | 32 | Non-toxic | 100 | 3.13 (≈ 1.4 µg/mL)
COC(=O)CSc1nnc(Cc2csc(NCCC(=O)O)n2)n1NC(=O)c1ccccc1 | 18 | 12 | < 6.25 | 12 | 16 | Non-toxic |  | 
O=C(O)CCNc1nc(Cc2nnc(SCC(=O)NNC(=O)c3ccccc3)n2NC(=O)c2ccccc2)cs1 |  |  | < 6.25 |  |  | Non-toxic |  | 
CC(=O)Nc1nc(Cc2nnc(SCC#N)n2NC(=O)c2ccccc2)cs1 | 22 | 20 | < 6.25 | 16 | 22 | Non-toxic | 97 | 6.25 (≈ 2.58 µg/mL)
CC(=O)Nc1nc(Cc2nnc(SCSc3nnc(Cc4csc(NC(C)=O)n4)n3NC(=O)c3ccccc3)n2NC(=O)c2ccccc2)cs1 | 16 | 12 | < 6.25 | 12 | 16 | Non-toxic |  | 
O=C(CCl)NNC(=O)CSc1nnc(Cc2csc(NC(=O)c3ccccc3)n2)n1NC(=O)c1ccccc1 |  |  | < 6.25 |  |  | Non-toxic |  | 
O=C(O)CCNc1nc(Cc2nnc(S)n2NC(=O)c2ccccc2)cs1 | 17 | 15 | < 6.25 | 22 | 11 | Non-toxic |  | 
O=C(Nc1nc(Cc2nnc(S)n2NC(=O)c2ccccc2)cs1)c1ccccc1 | 10 | 10 | < 6.25 | 18 | 16 | Non-toxic |  | 
Nn1c(S)nnc1Cc1csc(NCCC(=O)O)n1 | 22 | 20 | < 6.25 | 16 | 25 | Non-toxic |  | 
CC(=O)NNC(=O)CSc1nnc(Cc2csc(NC(C)=O)n2)n1NC(=O)c1ccccc1 | 18 | 10 | < 6.25 | 18 | 21 | Non-toxic |  | 
COC(=O)CSc1nnc(Cc2csc(NC(=O)CCl)n2)n1NC(=O)c1ccccc1 | 22 | 20 | < 6.25 | 18 | 24 | Non-toxic |  | 
Nn1c(S)nnc1Cc1csc(NC(=O)c2ccccc2)n1 | 20 | 18 | < 6.25 | 14 | 22 | Non-toxic |  | 
CC(=O)Nc1nc(Cc2nnc(SCC(=O)NNC(=O)c3ccccc3)n2NC(=O)c2ccccc2)cs1 |  |  | < 6.25 |  |  | Non-toxic |  | 
COC(=O)CSc1nnc(Cc2csc(NC(C)=O)n2)n1NC(=O)c1ccccc1 | 11 | 24 | < 6.25 | 24 | 22 | Non-toxic |  | 
